Consider 7 compounds from ChEMBL document CHEMBL1150607, “Ancistrocongolines A-D, new naphthylisoquinoline alkaloids from ancistrocladus congolensis” (J Nat Prod, 2002).

Values after ≈ are worked out from the molar mass of the structure shown.

One series concerns Trypanosoma cruzi. Kind of series: Antitrypanosomal activity against Trypanosoma cruzi Tulahuen strain C2C4 containing galactosidase gene in rat L6 cells after 4 days. To be noted: L6, 96 h. In kind it is functional, organism-based. A digest of the protocol: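 L-6 cells seeded 2000/well in RPMI 1640, 10% FBS, 2 mM L-glutamine; after 24 h, 5000 Lac Z trypomastigotes added with serial drug dilutions, 4 days at 37 °C, 5% CO2. CPRG/Nonidet substrate added, colour read at 540 nm after 2–4 h; IC50 from sigmoidal inhibition curve.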

Series [1] in a line: Cytotoxicity against rat L6 cells after 72 hrs by alamar blue assay. In kind it is cell-based. To be noted: […]. A digest of the protocol: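 L-6 cells in RPMI 1640 with 10% FBS exposed to serial drug dilutions, protocol closely following the T. b. rhodesiense assay; viability read with Alamar Blue, expressed as IC50.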
(In general: Resazurin is reduced to fluorescent resorufin, in cell work by metabolically active cells.)

Series [2] relates to Trypanosoma brucei rhodesiense. Kind of series: Antitrypanosomal activity against Trypanosoma brucei rhodesiense after 72 hrs by alamar blue assay. In kind it is functional, organism-based. A digest of the protocol: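 STIB 900 trypanosomes in Minimum Essential Medium with 2-mercaptoethanol and 15% heat-inactivated horse serum, serial drug dilutions, 72 h at 37 °C, 5% CO2; Alamar Blue added, 2–4 h more, fluorescence read ex 530/em 590 nm. Signal expressed as percent of control; IC50 determined.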

Another series deals with Plasmodium falciparum. Kind of series: Antimalarial activity against Plasmodium falciparum K1 in human erythrocytes after 48 hrs by [3H]hypoxanthine uptake. In kind it is functional, organism-based. A digest of the protocol:
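Infected human red cells with chloroquine/pyrimethamine-resistant K1 strain exposed to serial dilutions 48 h, 37 °C, reduced O2/elevated CO2; [³H]-hypoxanthine then added, 24 h further incubation, harvested on glass fibre filters, scintillation counted. IC50 from sigmoidal inhibition curve; duplicate, repeated at least once.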

A further series has as its system Leishmania donovani. Briefly: Antileishmanial activity against Leishmania donovani. In kind it is functional, organism-based.

`COc1cc(C)cc2c(-c3c(O)cc(O)c4c3C[C@@H](C)N(C)[C@@H]4C)ccc(O)c12` [ANCISTROCONGOLINE A]: the IC50 in the series on Trypanosoma cruzi was found to be 39.9 µg/mL (≈ 101 µM); in series [2], 2.97 µg/mL (≈ 7.55 µM); in the series with Plasmodium falciparum it was 0.214 µg/mL (≈ 0.544 µM). For the same compound, the IC50 at 72 h in series [1] came out at 90 µg/mL (≈ 229 µM).
Take `COc1cc(O)c2c(c1-c1ccc(OC)c3c(OC)cc(C)cc13)C[C@@H](C)N(C)[C@@H]2C` [ANCISTROCONGOLINE B]: the IC50 in the series with Trypanosoma cruzi worked out at 17.4 µg/mL (≈ 41.3 µM); in series [2], 2.54 µg/mL (≈ 6.03 µM); with Leishmania donovani, 18.8 µg/mL (≈ 44.6 µM); in the series on Plasmodium falciparum it was 0.158 µg/mL (≈ 0.375 µM). Further, the IC50 at 72 h in series [1] was found to be 33.4 µg/mL (≈ 79.2 µM).
For `COc1cc(O)c(-c2ccc(OC)c3c(OC)cc(C)cc23)c2c1[C@@H](C)N(C)[C@H](C)C2` [ANCISTROCONGOLINE C] the same measures were at least 90 µg/mL, 15.9 µg/mL (≈ 37.7 µM), 19.3 µg/mL (≈ 45.8 µM), 3 µg/mL (≈ 7.12 µM) and at least 90 µg/mL.
For `COc1c(-c2c(C)cc(OC)c3c(OC)cccc23)c(O)cc2c1[C@@H](C)N[C@H](C)C2` [ANCISTROCONGOLINE D] the same measures were 30.1 µg/mL (≈ 73.9 µM), 5.86 µg/mL (≈ 14.4 µM), over 30 µg/mL, 1.98 µg/mL (≈ 4.87 µM) and 27.7 µg/mL (≈ 68 µM).
In the series on Plasmodium falciparum, `C[C@@H]1CC[C@H]2[C@@H](C)C(=O)O[C@@H]3O[C@@]4(C)CC[C@@H]1[C@]32OO4` [ARTEMISININ] yielded an IC50 of 0.001 µg/mL (≈ 0.00354 µM).
Consider `O=C(Cn1ccnc1[N+](=O)[O-])NCc1ccccc1` [BENZNIDAZOLE], for which the IC50 with Trypanosoma cruzi amounted to 0.382 µg/mL (≈ 1.47 µM).
Regarding `COc1cc(C)cc2c(-c3c(O)cc(O)c4c3C[C@@H](C)N[C@@H]4C)ccc(O)c12` [KORUPENSAMINE A], the IC50 in the series on Trypanosoma cruzi came to 14.5 µg/mL (≈ 38.2 µM); in series [2] it was 1.87 µg/mL (≈ 4.93 µM); in the series with Leishmania donovani, 25.1 µg/mL (≈ 66.1 µM); in the series with Plasmodium falciparum, 0.164 µg/mL (≈ 0.432 µM). Besides, the IC50 at 72 h in series [1] turned out to be 38 µg/mL (≈ 100 µM).
